Data published in ChEMBL document CHEMBL1124101, “Asymmetrical bisintercalators as potential antitumor agents” (1988).

How the values were obtained:
Mus musculus = species on record: Mus musculus; assay: Treated mean survival time per control mean survival time.; assay type: functional
L1210 [1] = assay: Dose that inhibits 50% of the L1210 cell growth after 24 hr exposure to the compound.; assay type: functional; settings: Mus musculus, L1210, 24 h; read-out: ED50 (the source's name)
L1210 [2] = assay: Dose required to inhibit the cloning efficiency to a factor of 37%,measured in vitro on L1210 cells after 24-h exposure
Nucleic Acid = assay: Binding affinity for DNA; assay type: nucleic-acid assay
Summary of the method: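 Fluorometric competition with ethidium dimer (6.4 × 10^-7 M) pre-equilibrated 24 h with calf thymus DNA (1.6 × 10^-6 M base pairs). Drug was added at varying concentrations. Fluorescence was excited at 540 nm and read at 610 nm. Bound ethidium dimer per base pair was derived, and computed displacement curves were fitted to the experimental ones to give apparent affinity constants (M^-1).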

Escherichia coli = assay: Cytotoxicity on Escherichia coli polA strain mutant expressed as dose required to inhibit 37% of cell growth; assay type: functional
L1210 [3] = assay: Maximal tolerated dose for anti-tumor activity in vivo on L1210-infected mice; assay type: functional, Mus musculus
L1210 [4] = assay: Optimal dose for anti-tumor activity in vivo on L1210-infected mice; assay type: functional, Mus musculus

**Q.** Which T/C (Mus musculus) does the source give for `COc1ccc2c(c1)c1c3c[n+](CCN4CCC(CC5CCN(CC[n+]6ccc7ccc8c(c7c6)c6cc(OC)ccc6n8C)CC5)CC4)ccc3ccc1n2C.CS(=O)(=O)[O-].CS(=O)(=O)[O-]` here?
**A.** Its T/C is 190%.

**Q.** What about the EC50 (L1210 [1]) of the same compound?
**A.** The EC50 was 700 nM.

**Q.** What about the EC37 (L1210 [2]) of the same compound?
**A.** Its EC37 is 0.013 µM.

**Q.** And the K app x10e-7 (Nucleic Acid)?
**A.** The K app x10e-7 was 20 M⁻¹.

**Q.** What about the EC37 (Escherichia coli) of the same compound?
**A.** Its EC37 is 0.014 µM.

**Q.** And the MTD (L1210 [3])?
**A.** The MTD was 10 mg/kg.

**Q.** What about the OD (L1210 [4]) of the same compound?
**A.** Its OD is 3 mg/kg.

**Q.** For `COc1ccc2c(c1)c1c3c[n+](CCN4CCC(CCC5CCN(CC[n+]6ccc7ccc8c(c7c6)c6cc(OC)ccc6n8C)CC5)CC4)ccc3ccc1n2C.CS(=O)(=O)[O-].CS(=O)(=O)[O-]`, which T/C (Mus musculus) is on record?
**A.** Its T/C is 170%.

**Q.** And the EC50 (L1210 [1])?
**A.** The EC50 was 900 nM.

**Q.** And the EC37 (L1210 [2])?
**A.** The EC37 was 0.77 µM.

**Q.** And the K app x10e-7 (Nucleic Acid)?
**A.** The K app x10e-7 was 3 M⁻¹.

**Q.** And the EC37 (Escherichia coli)?
**A.** Its EC37 is 0.225 µM.

**Q.** And the MTD (L1210 [3])?
**A.** The MTD was 10 mg/kg.

**Q.** And the OD (L1210 [4])?
**A.** Its OD is 5 mg/kg.

**Q.** Which results are given for `COc1ccc2[nH]c3ccc4cc[n+](CCCN5CCC(C6CCN(CC[n+]7ccc8ccc9[nH]c%10ccc(OC)cc%10c9c8c7)CC6)CC5)cc4c3c2c1.CS(=O)(=O)[O-].CS(=O)(=O)[O-]`?
**A.** T/C (Mus musculus): 137%; EC50 (L1210 [1]): 720 nM; EC37 (L1210 [2]): 0.09 µM; K app x10e-7 (Nucleic Acid): 5 M⁻¹; EC37 (Escherichia coli): 0.016 µM; MTD (L1210 [3]): 20 mg/kg; OD (L1210 [4]): 10 mg/kg

**Q.** With `COc1ccc2c(c1)c1c3c[n+](CCCN4CCC(C5CCN(CC[n+]6ccc7ccc8c(c7c6)c6cc(OC)ccc6n8C)CC5)CC4)ccc3ccc1n2C.CS(=O)(=O)[O-].CS(=O)(=O)[O-]` as the compound, how does the T/C (Mus musculus) read?
**A.** Its T/C is 128%.

**Q.** And the EC50 (L1210 [1])?
**A.** The EC50 was over 900 nM.

**Q.** And the EC37 (L1210 [2])?
**A.** Its EC37 is 0.112 µM.

**Q.** What about the K app x10e-7 (Nucleic Acid) of the same compound?
**A.** The K app x10e-7 was 1 M⁻¹.

**Q.** And the EC37 (Escherichia coli)?
**A.** Its EC37 is 0.025 µM.

**Q.** And the MTD (L1210 [3])?
**A.** Its MTD is 10 mg/kg.

**Q.** What about the OD (L1210 [4]) of the same compound?
**A.** Its OD is 10 mg/kg.

**Q.** How did the EC50 (L1210 [1]) turn out when `COc1ccc2nc3cc(Cl)ccc3c(NCCN3CCC(C4CCN(CC[n+]5ccc6ccc7c(c6c5)c5cc(OC)ccc5n7C)CC4)CC3)c2c1.CS(=O)(=O)[O-]` was run?
**A.** Its EC50 is 240 nM.

**Q.** What about the EC37 (L1210 [2]) of the same compound?
**A.** Its EC37 is over 0.9 µM.

**Q.** What about the K app x10e-7 (Nucleic Acid) of the same compound?
**A.** The K app x10e-7 was 10 M⁻¹.

**Q.** What about the EC37 (Escherichia coli) of the same compound?
**A.** The EC37 was 0.029 µM.

**Q.** What about the MTD (L1210 [3]) of the same compound?
**A.** Its MTD is 15 mg/kg.

**Q.** And the OD (L1210 [4])?
**A.** Its OD is 15 mg/kg.

**Q.** With `COc1ccc2c(c1)c1c3c[n+](CCN4CCC(C5CCN(CC[n+]6ccc7ccc8c(c7c6)c6cc(OC)ccc6n8C)CC5)CC4)ccc3ccc1n2C.CS(=O)(=O)[O-].CS(=O)(=O)[O-]` as the compound, how does the T/C (Mus musculus) read?
**A.** Its T/C is 178%.

**Q.** What about the EC50 (L1210 [1]) of the same compound?
**A.** Its EC50 is 360 nM.

**Q.** And the EC37 (L1210 [2])?
**A.** Its EC37 is 0.006 µM.

**Q.** What about the K app x10e-7 (Nucleic Acid) of the same compound?
**A.** Its K app x10e-7 is 2 M⁻¹.

**Q.** And the EC37 (Escherichia coli)?
**A.** The EC37 was 0.013 µM.

**Q.** And the MTD (L1210 [3])?
**A.** The MTD was 10 mg/kg.

**Q.** And the OD (L1210 [4])?
**A.** The OD was 2.5 mg/kg.

**Q.** How did the EC50 (L1210 [1]) turn out when `COc1ccc2c(c1)c1c3c[n+](CCN4CCC(CCCC5CCN(CC[n+]6ccc7ccc8c(c7c6)c6cc(OC)ccc6n8C)CC5)CC4)ccc3ccc1n2C.CS(=O)(=O)[O-].CS(=O)(=O)[O-]` was run?
**A.** The EC50 was 260 nM.

**Q.** What about the EC37 (L1210 [2]) of the same compound?
**A.** Its EC37 is 0.15 µM.

**Q.** What about the K app x10e-7 (Nucleic Acid) of the same compound?
**A.** The K app x10e-7 was 20 M⁻¹.

**Q.** What about the EC37 (Escherichia coli) of the same compound?
**A.** The EC37 was 0.009 µM.

**Q.** And the MTD (L1210 [3])?
**A.** The MTD was 10 mg/kg.

**Q.** What about the OD (L1210 [4]) of the same compound?
**A.** The OD was 10 mg/kg.

**Q.** Which T/C (Mus musculus) does the source give for `COc1ccc2[nH]c3ccc4cc[n+](CCN5CCC(CC6CCN(CC[n+]7ccc8ccc9[nH]c%10ccc(OC)cc%10c9c8c7)CC6)CC5)cc4c3c2c1.CS(=O)(=O)[O-].CS(=O)(=O)[O-]` here?
**A.** The T/C was 175%.

**Q.** And the EC50 (L1210 [1])?
**A.** The EC50 was 1080 nM.

**Q.** What about the EC37 (L1210 [2]) of the same compound?
**A.** The EC37 was 0.063 µM.

**Q.** What about the K app x10e-7 (Nucleic Acid) of the same compound?
**A.** The K app x10e-7 was 10 M⁻¹.

**Q.** And the EC37 (Escherichia coli)?
**A.** Its EC37 is 0.021 µM.

**Q.** What about the MTD (L1210 [3]) of the same compound?
**A.** Its MTD is 30 mg/kg.

**Q.** And the OD (L1210 [4])?
**A.** Its OD is 7 mg/kg.

**Q.** Which T/C (Mus musculus) does the source give for `COc1ccc2[nH]c3ccc4cc[n+](CCN5CCC(C6CCN(CC[n+]7ccc8ccc9[nH]c%10ccc(OC)cc%10c9c8c7)CC6)CC5)cc4c3c2c1.CS(=O)(=O)[O-].CS(=O)(=O)[O-]` here?
**A.** Its T/C is 182%.

**Q.** And the EC50 (L1210 [1])?
**A.** Its EC50 is 190 nM.

**Q.** What about the EC37 (L1210 [2]) of the same compound?
**A.** Its EC37 is 0.024 µM.

**Q.** What about the K app x10e-7 (Nucleic Acid) of the same compound?
**A.** The K app x10e-7 was 1 M⁻¹.

**Q.** And the EC37 (Escherichia coli)?
**A.** The EC37 was 0.013 µM.

**Q.** And the MTD (L1210 [3])?
**A.** The MTD was 10 mg/kg.

**Q.** What about the OD (L1210 [4]) of the same compound?
**A.** Its OD is 10 mg/kg.

**Q.** With `COc1ccc2nc3cc(Cl)ccc3c(NCCN3CCC(C4CCN(CC[n+]5ccc6ccc7[nH]c8ccc(OC)cc8c7c6c5)CC4)CC3)c2c1.[Cl-]` as the compound, how does the EC50 (L1210 [1]) read?
**A.** Its EC50 is 2700 nM.

**Q.** And the EC37 (L1210 [2])?
**A.** The EC37 was 17 µM.

**Q.** And the K app x10e-7 (Nucleic Acid)?
**A.** The K app x10e-7 was 5 M⁻¹.

**Q.** What about the EC37 (Escherichia coli) of the same compound?
**A.** The EC37 was 0.057 µM.

**Q.** And the MTD (L1210 [3])?
**A.** Its MTD is 15 mg/kg.

**Q.** What about the OD (L1210 [4]) of the same compound?
**A.** Its OD is 15 mg/kg.

**Q.** `COc1ccc2[nH]c3ccc4cc[n+](CCN5CCC(CCC6CCN(CC[n+]7ccc8ccc9[nH]c%10ccc(OC)cc%10c9c8c7)CC6)CC5)cc4c3c2c1.CS(=O)(=O)[O-].CS(=O)(=O)[O-]` was tested. Which T/C (Mus musculus) did it give?
**A.** The T/C was 143%.

**Q.** And the EC50 (L1210 [1])?
**A.** Its EC50 is 1340 nM.

**Q.** And the EC37 (L1210 [2])?
**A.** The EC37 was 0.22 µM.

**Q.** What about the K app x10e-7 (Nucleic Acid) of the same compound?
**A.** The K app x10e-7 was 7 M⁻¹.

**Q.** And the EC37 (Escherichia coli)?
**A.** Its EC37 is 0.015 µM.

**Q.** And the MTD (L1210 [3])?
**A.** Its MTD is 20 mg/kg.

**Q.** What about the OD (L1210 [4]) of the same compound?
**A.** Its OD is 5 mg/kg.

**Q.** Which results are given for `COc1ccc2[nH]c3ccc4cc[n+](CCN5CCC(CCCC6CCN(CC[n+]7ccc8ccc9[nH]c%10ccc(OC)cc%10c9c8c7)CC6)CC5)cc4c3c2c1.CS(=O)(=O)[O-].CS(=O)(=O)[O-]`?
**A.** EC50 (L1210 [1]): 340 nM; EC37 (L1210 [2]): 0.14 µM; K app x10e-7 (Nucleic Acid): 5 M⁻¹; EC37 (Escherichia coli): 0.087 µM; MTD (L1210 [3]): 10 mg/kg; OD (L1210 [4]): 5 mg/kg
